The record followed here is ChEMBL document CHEMBL1151248, “New lignans from the roots of Valeriana prionophylla with antioxidative and vasorelaxant activities” (2004).

Assay [1] is described as follows: Antioxidant activity against iodophenol-induced chemiluminescence by horseradish peroxidase/perborate/luminol system. The assay is classed as functional. In outline: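 Total antioxidant capacity read by enhanced chemiluminescence. Reagent was assay buffer plus tablets A and B, which supply luminol, p-iodophenol enhancer and perborate oxidant. Values come from a Trolox standard curve (Trolox 20 μg mL⁻¹ in H2O) and are reported as mM Trolox equivalent; n=3.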

Assay [2] concerns Aorta. Nature of the assay: Vasorelaxant activity on Wistar rat aorta ring assessed as inhibition of phenylephrine-induced contraction at 100 uM in presence of endothelium. The class given is functional. Also on record: scale not given: the % may be the effect or the level left.
Assay [3] deals with Aorta. As to the kind of experiment: Vasorelaxant activity on Wistar rat aorta ring assessed as inhibition of phenylephrine-induced contraction at 100 uM in absence of endothelium. The assay is classed as functional. Also on record: scale not given: the % may be the effect or the level left.
Assay [4] can be described thus: Antioxidant activity assessed as ABTS radical scavenging activity after 1 min by TEAC method.

`COc1cc([C@H]2OC[C@]3(O)[C@@H](c4ccc(O)c(OC)c4)OC[C@H]23)ccc1O`: the Activity in assay [1] stood at 6.31 mM; with Aorta [2] it was 24.4%; with Aorta [3] it was 29%; in assay [4] it was 5.1 mM.

For the molecule `COc1cc([C@H]2OC[C@@H]3[C@@H](c4ccc(O[C@@H]5O[C@H](CO)[C@@H](O)[C@H](O)[C@H]5O)c(OC)c4)OC[C@]23O)ccc1O`, the Activity in assay [1] came out at 1.44 mM; in the assay on Aorta [2], 2.5%; in the assay on Aorta [3], 1.7%; in assay [4] it was 2.51 mM.

On to `COc1cc([C@H]2OC[C@]3(O)[C@@H](c4ccc(O[C@@H]5O[C@H](CO)[C@@H](O)[C@H](O)[C@H]5O)c(OC)c4)OC[C@]23O)ccc1O`, for which the Activity in assay [1] is 1.84 mM; with Aorta [2], 20.4%; with Aorta [3], 0%; in assay [4] it was 2.92 mM.

In the case of `C[C@@H]1O[C@@H](O[C@@H]2[C@@H](O)[C@H](OCCc3ccc(O)c(O)c3)O[C@H](CO)[C@H]2OC(=O)/C=C/c2ccc(O)c(O)c2)[C@H](O)[C@H](O)[C@H]1O`, the Activity is 8.2 mM in assay [1] and 5.3 mM in assay [4].

Regarding `COc1cc([C@H]2OC[C@]3(O)[C@@H](c4ccc(O)c(OC)c4)OC[C@]23O)ccc1O` [PRINSEPIOL], the Activity in assay [1] worked out at 6.7 mM; in the assay on Aorta [2], 29.3%; with Aorta [3] it was 5.3%; in assay [4], 5.33 mM.
